Laboratory results published in ChEMBL document CHEMBL3045048, “Synthesis and antifungal action of new tricyclazole analogues” (2004).
Active and inactive are the calls of the source. The rule behind the calls is not given here.

Tests used:
Botrytis cinerea [1] = assay: microbe, parasite or virus in culture; assay type: functional; details: 120 h, read-out: GI
Pyricularia grisea [2] = assay: microbe, parasite or virus in culture; assay type: functional; details: 120 h, read-out: GI
Botrytis cinerea [3] = assay: microbe, parasite or virus in culture; assay type: functional; details: 120 h, read-out: GI; remark: listed apart in the source
Botrytis cinerea [4] = assay: microbe, parasite or virus in culture; assay type: functional; details: 120 h, read-out: GI; remark: listed apart in the source
Pyricularia grisea [5] = assay: microbe, parasite or virus in culture; assay type: functional; details: 120 h, read-out: GI; remark: listed apart in the source
Pyricularia grisea [6] = assay: microbe, parasite or virus in culture; assay type: functional; details: 120 h, read-out: GI; remark: listed apart in the source
Botrytis cinerea [7] = assay: microbe, parasite or virus in culture; assay type: functional; details: 120 h, read-out: GI; remark: listed apart in the source
Pyricularia grisea [8] = assay: microbe, parasite or virus in culture; assay type: functional; details: 120 h, read-out: GI; remark: listed apart in the source
Berkeleyomyces basicola [9] = assay: Antifungal activity against Thielaviopsis basicola Went assessed as color variation of hyphae at 200 ug/ml after 5 days by electron microscopy; assay type: functional, organism-based
How it was run: (§1)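 Mycelium disks (10 mm) from stationary-phase cultures were grown on cellophane over PDA at 26 ± 1 °C to log phase. They were then moved to PDA containing compound at 200 µg mL-1 from DMSO stock (final DMSO 0.1%), with 0.1% DMSO controls. Pigmentation was judged visually and photographically against untreated cultures of the same age.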

Botrytis cinerea [10] = assay: Antifungal activity against Botryotinia fuckeliana assessed as increased quantities of material in immediate layer of cell wall at 200 ug/ml after 5 days by electron microscopy; assay type: functional, organism-based
Sclerotinia minor [11] = assay: Antifungal activity against Sclerotinia minor assessed as color variation of hyphae at 200 ug/ml after 5 days by electron microscopy; assay type: functional, organism-based
How it was run: as §1

Alternaria solani [12] = assay: Antifungal activity against Alternaria solani Nees assessed as bleaching of hyphae at 200 ug/ml after 5 days by electron microscopy; assay type: functional, organism-based
How it was run: as §1

Sclerotinia minor [13] = assay: microbe, parasite or virus in culture; assay type: functional; details: 120 h, read-out: GI
Berkeleyomyces basicola [14] = assay: microbe, parasite or virus in culture; assay type: functional; details: 120 h, read-out: GI
Penicillium italicum [15] = assay: microbe, parasite or virus in culture; assay type: functional; details: ATCC 48952, 120 h, read-out: GI
Penicillium crustosum [16] = assay: microbe, parasite or virus in culture; assay type: functional; details: 120 h, read-out: GI
Pyricularia grisea [17] = assay: Antifungal activity against Magnaporthe grisea assessed as bleaching of hyphae at 200 ug/ml after 5 days by electron microscopy; assay type: functional, organism-based
How it was run: as §1

Botrytis cinerea [18] = assay: Antifungal activity against Botryotinia fuckeliana assessed as inhibition of pigmentation of hyphae at 200 ug/ml after 5 days by electron microscopy; assay type: functional, organism-based
How it was run: as §1

Trichoderma harzianum [19] = assay: microbe, parasite or virus in culture; assay type: functional; details: (Pers.)-Tul, 120 h, read-out: GI
Penicillium italicum [20] = assay: Antifungal activity against Penicillium italicum ATCC 48952 assessed as color variation of hyphae at 200 ug/ml after 5 days by electron microscopy; assay type: functional, organism-based
How it was run: as §1

Alternaria solani [21] = assay: microbe, parasite or virus in culture; assay type: functional; details: 120 h, read-out: GI
Botrytis cinerea [22] = assay: Antifungal activity against Botryotinia fuckeliana assessed as anamalous stratification at septa at 200 ug/ml after 5 days by electron microscopy; assay type: functional, organism-based
Berkeleyomyces basicola [23] = assay: microbe, parasite or virus in culture; assay type: functional; details: 120 h, read-out: GI; remark: listed apart in the source
Penicillium crustosum [24] = assay: microbe, parasite or virus in culture; assay type: functional; details: 120 h, read-out: GI; remark: listed apart in the source
Penicillium italicum [25] = assay: microbe, parasite or virus in culture; assay type: functional; details: ATCC 48952, 120 h, read-out: GI; remark: listed apart in the source
Trichoderma harzianum [26] = assay: microbe, parasite or virus in culture; assay type: functional; details: (Pers.)-Tul, 120 h, read-out: GI; remark: listed apart in the source
Sclerotinia minor [27] = assay: microbe, parasite or virus in culture; assay type: functional; details: 120 h, read-out: GI; remark: listed apart in the source
Penicillium crustosum [28] = assay: Antifungal activity against Penicillium crustosum assessed as color variation of hyphae at 200 ug/ml after 5 days by electron microscopy; assay type: functional, organism-based
How it was run: as §1

Trichoderma viride [29] = assay: microbe, parasite or virus in culture; assay type: functional; details: 120 h, read-out: GI
Trichoderma viride [30] = assay: microbe, parasite or virus in culture; assay type: functional; details: 120 h, read-out: GI; remark: listed apart in the source
Alternaria solani [31] = assay: microbe, parasite or virus in culture; assay type: functional; details: 120 h, read-out: GI; remark: listed apart in the source
Trichoderma harzianum [32] = assay: Antifungal activity against Trichoderma harzianum (Pers.)-Tul assessed as color variation of hyphae at 200 ug/ml after 5 days by electron microscopy; assay type: functional, organism-based
How it was run: as §1

Structure (SMILES) | inhibition of growth at 200 µg/mL (Botrytis cinerea [1]) [%] | inhibition of growth at 100 µg/mL (Pyricularia grisea [2]) [%] | inhibition of growth at 100 µg/mL (Botrytis cinerea [3]) [%] | inhibition of growth at 50 µg/mL (Botrytis cinerea [4]) [%] | inhibition of growth at 200 µg/mL (Pyricularia grisea [5]) [%] | inhibition of growth at 10 µg/mL (Pyricularia grisea [6]) [%] | inhibition of growth at 10 µg/mL (Botrytis cinerea [7]) [%] | inhibition of growth at 50 µg/mL (Pyricularia grisea [8]) [%] | inhibition of growth at 200 µg/mL (Sclerotinia minor [13]) [%] | inhibition of growth at 100 µg/mL (Berkeleyomyces basicola [14]) [%] | inhibition of growth at 200 µg/mL (Penicillium italicum [15]) [%] | inhibition of growth at 100 µg/mL (Penicillium crustosum [16]) [%] | inhibition of growth at 200 µg/mL (Trichoderma harzianum [19]) [%] | inhibition of growth at 100 µg/mL (Alternaria solani [21]) [%] | inhibition of growth at 200 µg/mL (Berkeleyomyces basicola [23]) [%] | inhibition of growth at 200 µg/mL (Penicillium crustosum [24]) [%] | inhibition of growth at 100 µg/mL (Penicillium italicum [25]) [%] | inhibition of growth at 100 µg/mL (Trichoderma harzianum [26]) [%] | inhibition of growth at 100 µg/mL (Sclerotinia minor [27]) [%] | inhibition of growth at 100 µg/mL (Trichoderma viride [29]) [%] | further results
Cn1ncc2sc3nncn3c21 | 32.2 | 24 | 19.3 | 4 | 43.4 | 3 | 0 | 8.2 | – | – | – | – | – | – | – | – | – | – | – | – | –
Cc1nn(C)c2c1sc1nncn12 | 65.4 | 20.5 | 28.8 | 14.6 | 59.1 | 12.2 | 10.8 | 13 | 0 | 0 | 0 | 0 | 0 | 0 | 0 | 10 | 0 | 0 | 0 | 0 | Activity (Berkeleyomyces basicola [9]): Active; Activity (Botrytis cinerea [10]): Active; Activity (Sclerotinia minor [11]): Active; Activity (Alternaria solani [12]): Active; Activity (Pyricularia grisea [17]): Active; Activity (Botrytis cinerea [18]): inactive; Activity (Penicillium italicum [20]): Active; Activity (Botrytis cinerea [22]): Active; Activity (Penicillium crustosum [28]): Active; inhibition of growth at 200 µg/mL (Trichoderma viride [30]): 0%; inhibition of growth at 200 µg/mL (Alternaria solani [31]): 23.4%; Activity (Trichoderma harzianum [32]): Active
Cc1cccc2sc3nncn3c12 [TRICYCLAZOLE] | 77.8 | 62.3 | 29.6 | 8.3 | 94 | 0 | 0 | 24.1 | 0 | 40.1 | 70.4 | 80.3 | 50.2 | 0 | 66.6 | 95 | 20.1 | 20 | 0 | 20.2 | inhibition of growth at 200 µg/mL (Trichoderma viride [30]): 60%; inhibition of growth at 200 µg/mL (Alternaria solani [31]): 0%
